One experiment has as its system Escherichia coli. As to the kind of experiment: Antibacterial activity against Escherichia coli DH10B transfected with pBC SK (-) KPC-2 by broth microdilution method. Type of experiment: functional. (In general: In broth dilution the organism is exposed to a series of concentrations in liquid medium.)
Experiment [1] deals with Pseudomonas aeruginosa. As to the kind of experiment: Antibacterial activity against Pseudomonas aeruginosa 776 by broth microdilution method. It counts as functional.
For experiment [2], the system named is Bacteria. As to the kind of experiment: Inhibition of bacteria KPC-2 assessed as Koff rate using nitrocefin as substrate incubated for 30 mins.
Experiment [3] concerns Bacteria. As to the kind of experiment: Inhibition of bacteria PDC-3 assessed as Koff rate using nitrocefin as substrate incubated for 30 mins.
Experiment [4] concerns Bacteria. As to the kind of experiment: Inhibition of bacteria OXA-48 assessed as Koff rate using nitrocefin as substrate incubated for 30 mins.
The subject of experiment [5] is Bacteria. The experiment can be described thus: Inhibition of bacteria OXA-48 assessed as half life using nitrocefin as substrate.
The test system of experiment [6] is Acinetobacter baumannii. The experiment can be described thus: Antibacterial activity against ADC deleted Acinetobacter baumannii by broth microdilution method. Type of experiment: functional.
Experiment [7] has as its system Klebsiella pneumoniae. The experiment can be described thus: Antibacterial activity against Klebsiella pneumoniae 440/1360 producing KPC-2 by broth microdilution method. It counts as functional.
Experiment [8] has as its system Klebsiella pneumoniae. As to the kind of experiment: Antibacterial activity against Klebsiella pneumoniae 11978 producing OXA-48 by broth microdilution method. Type of experiment: functional.
The subject of experiment [9] is Klebsiella pneumoniae. As to the kind of experiment: Antibacterial activity against Klebsiella pneumoniae CAV 1543 producing OXA-48 by broth microdilution method. It counts as functional.
Experiment [10] concerns Klebsiella pneumoniae. The experiment can be described thus: Antibacterial activity against Klebsiella pneumoniae NY BS producing OXA-232 by broth microdilution method. Type of experiment: functional.
Experiment [11] deals with Klebsiella pneumoniae. The experiment can be described thus: Antibacterial activity against Klebsiella pneumoniae jefferson 1773 producing OXA-181 by broth microdilution method. Type of experiment: functional.
Experiment [12] has as its system Bacteria.
The nature of experiment [13]: Inhibition of bacteria KPC-2 assessed as apparent inhibition constant using nitrocefin as substrate.
Experiment [14] can be described thus: Binding affinity to bacteria KPC-2 assessed as dissociation constant.
Experiment [15] has as its system Klebsiella pneumoniae. The experiment can be described thus: Antibacterial activity against Klebsiella pneumoniae 901/1860 producing KPC-3 by broth microdilution method. It counts as functional.
Experiment [16] has as its system Klebsiella pneumoniae. As to the kind of experiment: Antibacterial activity against Klebsiella pneumoniae 935/1884 producing KPC-3 by broth microdilution method. Type of experiment: functional.
In experiment [17] the test system is Klebsiella pneumoniae. As to the kind of experiment: Antibacterial activity against Klebsiella pneumoniae 977/1916 producing KPC-3 by broth microdilution method. It counts as functional.
Experiment [18] concerns Klebsiella pneumoniae. As to the kind of experiment: Antibacterial activity against Klebsiella pneumoniae 1084/1957 producing KPC-3 by broth microdilution method. It counts as functional.
The subject of experiment [19] is Klebsiella pneumoniae. As to the kind of experiment: Antibacterial activity against Klebsiella pneumoniae 1108/1989 producing KPC-3 by broth microdilution method. Type of experiment: functional.
For experiment [20], the system named is Pseudomonas aeruginosa. As to the kind of experiment: Synergistic antibacterial activity against Pseudomonas aeruginosa 776 assessed as cefepime MIC at 8 ug/ml by broth microdilution method. Particulars: dose 8 µg/ml. Type of experiment: functional.
In experiment [21] the test system is Klebsiella pneumoniae. The experiment can be described thus: Synergistic antibacterial activity against Klebsiella pneumoniae jefferson 1773 producing OXA-181 assessed as meropenem MIC at 8 ug/ml by broth microdilution method. It counts as functional. The following applies: dose 8 µg/ml.
Experiment [22] has as its system Acinetobacter baumannii. The experiment can be described thus: Antibacterial activity against Acinetobacter baumannii NCTC 13301 producing OXA-23/51 infected in sc dosed Swiss albino mouse administered 1 hr post infection and measured upto 7 days. Type of experiment: functional. Particulars: NCTC 13301, 168 h, time <= 7 day; for ED50: read-out: PD50. The method in brief:
(§1)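 Peritonitis model: male and female Swiss albino mice infected intraperitoneally with 3.5×10^5 to 3×10^6 CFU/mouse in 5% hog gastric mucin (lethal to untreated mice within 24 h). […] Survival followed 7 days; PD50/PD90 by probit analysis.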

For experiment [23], the system named is Acinetobacter baumannii. As to the kind of experiment: Antibacterial activity against Acinetobacter baumannii NCTC 13303 producing OXA-26/51 infected in sc dosed Swiss albino mouse administered 1 hr post infection and measured upto 7 days. It counts as functional. Particulars: NCTC 13303, 168 h, time <= 7 day. The method in brief: as §1
The subject of experiment [24] is Acinetobacter baumannii. As to the kind of experiment: Antibacterial activity against Acinetobacter baumannii SL46 producing OXA-23/51 infected in sc dosed Swiss albino mouse administered 1 hr post infection and measured upto 7 days. It counts as functional. The following applies: SL46, 168 h, time <= 7 day. The method, boiled down:
as §1

Experiment [25] deals with Acinetobacter baumannii. As to the kind of experiment: Antibacterial activity against ADC deleted Acinetobacter baumannii transfected with pWH1266 OXA-23 by broth microdilution method. It counts as functional.
Experiment [26] concerns Pseudomonas aeruginosa. The experiment can be described thus: Synergistic antibacterial activity against Pseudomonas aeruginosa 715 assessed as cefepime MIC at 8 ug/ml by broth microdilution method. It counts as functional. The following applies: dose 8 µg/ml.
Experiment [27] can be described thus: Inhibition of bacteria OXA-48 assessed as apparent inhibition constant using nitrocefin as substrate.
Experiment [28] can be described thus: Binding affinity to bacteria OXA-48 assessed as dissociation constant.
The subject of experiment [29] is Acinetobacter baumannii. The experiment can be described thus: Synergistic antibacterial activity against Acinetobacter baumannii NCTC 13301 producing OXA-23/51 infected in sc dosed Swiss albino mouse assessed as meropenem MIC at 8 ug/ml administered 1 hr post infection and measured upto 7 days. Particulars: NCTC 13301, 168 h, dose 8 µg/ml, time <= 7 day. Type of experiment: functional.

Experiment [30] deals with Acinetobacter baumannii. The experiment can be described thus: Synergistic antibacterial activity against Acinetobacter baumannii NCTC 13301 producing OXA-23/51 infected in sc dosed Swiss albino mouse assessed as tigecycline MIC at 8 ug/ml administered 1 hr post infection and measured upto 7 days. It counts as functional. Particulars: NCTC 13301, 168 h, dose 8 µg/ml, time <= 7 day.

Experiment [31] concerns Acinetobacter baumannii. As to the kind of experiment: Synergistic antibacterial activity against Acinetobacter baumannii NCTC 13301 producing OXA-23/51 infected in sc dosed Swiss albino mouse assessed as colistin MIC at 8 ug/ml administered 1 hr post infection and measured upto 7 days. It counts as functional. The following applies: NCTC 13301, 168 h, dose 8 µg/ml, time <= 7 day.

Experiment [32] relates to Acinetobacter baumannii. As to the kind of experiment: Synergistic antibacterial activity against Acinetobacter baumannii NCTC 13303 producing OXA-26/51 infected in sc dosed Swiss albino mouse assessed as cefepime MIC at 8 ug/ml administered 1 hr post infection and measured upto 7 days. Type of experiment: functional. The following applies: NCTC 13303, 168 h, dose 8 µg/ml, time <= 7 day.

In experiment [33] the test system is Acinetobacter baumannii. The experiment can be described thus: Synergistic antibacterial activity against Acinetobacter baumannii NCTC 13303 producing OXA-26/51 infected in sc dosed Swiss albino mouse assessed as meropenem MIC at 8 ug/ml administered […] post infection and measured upto 7 days. Particulars: NCTC 13303, 168 h, dose 8 µg/ml, time <= 7 day. It counts as functional.

Experiment [34] deals with Acinetobacter baumannii. The experiment can be described thus: Synergistic antibacterial activity against Acinetobacter baumannii NCTC 13303 producing OXA-26/51 infected in sc dosed Swiss albino mouse assessed as tigecycline MIC at 8 ug/ml administered […] post infection and measured upto 7 days. The following applies: NCTC 13303, 168 h, dose 8 µg/ml, time <= 7 day. It counts as functional.

The subject of experiment [35] is Acinetobacter baumannii. The experiment can be described thus: Synergistic antibacterial activity against Acinetobacter baumannii SL46 producing OXA-23/51 infected in sc dosed Swiss albino mouse assessed as cefepime MIC at 8 ug/ml administered 1 hr post infection and measured upto 7 days. Type of experiment: functional. Particulars: SL46, 168 h, dose 8 µg/ml, time <= 7 day.

The test system of experiment [36] is Acinetobacter baumannii. As to the kind of experiment: Synergistic antibacterial activity against Acinetobacter baumannii SL46 producing OXA-23/51 infected in sc dosed Swiss albino mouse assessed as meropenem MIC at 8 ug/ml administered 2 hrs post infection and measured upto 7 days. Type of experiment: functional. The following applies: SL46, 168 h, dose 8 µg/ml, time <= 7 day.

For experiment [37], the system named is Acinetobacter baumannii. As to the kind of experiment: Antibacterial activity against Acinetobacter baumannii SL46 producing OXA-23/51 infected in sc dosed Swiss albino mouse administered 1 hr post infection and measured upto 7 days. The following applies: SL46, 168 h.
In experiment [38] the test system is Acinetobacter baumannii. The experiment can be described thus: Antibacterial activity against Acinetobacter baumannii NCTC 13303 producing OXA-26/51 infected in sc dosed Swiss albino mouse administered 1 hr post infection and measured upto 7 days. Particulars: NCTC 13303, 168 h.

Values after ≈ are worked out from the molar mass of the structure shown.

For orientation: MIC means the lowest concentration that inhibits growth of the organism. By Kd is commonly meant the equilibrium constant for the complex coming apart.

In the case of `O.O=C(NC1CCNCC1)[C@@H]1CC[C@@H]2CN1C(=O)N2OS(=O)(=O)O` [RELEBACTAM], the MIC in the experiment on Escherichia coli and against Pseudomonas aeruginosa [1] was greater than 16 µg/mL each time.
For the compound `NC(=O)[C@@H]1CC[C@@H]2CN1C(=O)N2OS(=O)(=O)[O-].[Na+]` [AVIBACTAM SODIUM], the K was 1.4 10^-4/s with Bacteria [2], 8 10^-4/s in the experiment on Bacteria [3] and 1.2 10^-5/s in the experiment on Bacteria [4]. Further, the T1/2 is 16.7 h in the experiment on Bacteria [5] and 30.4 h with Bacteria [12]. Further, the MIC was 16 µg/mL in the experiment with Acinetobacter baumannii [6]; greater than 16 µg/mL against Klebsiella pneumoniae [7]; greater than 16 µg/mL in the experiment on Klebsiella pneumoniae [8]; greater than 16 µg/mL in the experiment on Klebsiella pneumoniae [9]; greater than 16 µg/mL in the experiment on Klebsiella pneumoniae [10]; greater than 16 µg/mL against Klebsiella pneumoniae [11].
For the compound `O=C(NNC(=O)[C@@H]1CC[C@@H]2CN1C(=O)N2OS(=O)(=O)O)[C@@H]1CCCNC1` [ZIDEBACTAM], the Ki in [13] is 4500 nM. Also, in experiment [14], the Kd was found to be 43 nM. Also, the minimum inhibitory concentration (MIC) against Klebsiella pneumoniae [15], against Klebsiella pneumoniae [16], in the experiment on Klebsiella pneumoniae [17], in the experiment with Klebsiella pneumoniae [18], against Klebsiella pneumoniae [19] and with Klebsiella pneumoniae [8] was greater than 16 µg/mL each time. For the same compound, the MIC in the experiment with Klebsiella pneumoniae [11] was greater than 16 µg/mL; in the experiment with Pseudomonas aeruginosa [20] it was 16 µg/mL; in the experiment on Klebsiella pneumoniae [21], no more than 0.12 µg/mL. For the same compound, the ED90 was determined as 52.3 mg/kg with Acinetobacter baumannii [22], 23.2 mg/kg with Acinetobacter baumannii [23] and 52.3 mg/kg with Acinetobacter baumannii [24]. Further, the ED50 in the experiment on Acinetobacter baumannii [22] is 23.2 mg/kg; in the experiment with Acinetobacter baumannii [23] (read-out: PD50), less than 23.2 mg/kg; in the experiment on Acinetobacter baumannii [24] (read-out: PD50), 23.2 mg/kg.
Turning to `O=C(NNC(=O)[C@@H]1CC[C@@H]2CN1C(=O)N2OS(=O)(=O)O)[C@@H]1CCNC1`, in experiment [13], the Ki was determined as 7800 nM. Further, in experiment [14], the Kd was found to be 40 nM. Moreover, the MIC in the experiment on Acinetobacter baumannii [6] worked out at 16 µg/mL (≈ 42.4 µM); against Acinetobacter baumannii [25], 16 µg/mL (≈ 42.4 µM); in the experiment with Pseudomonas aeruginosa [1] it was 8 µg/mL (≈ 21.2 µM); in the experiment on Pseudomonas aeruginosa [26] it was 0.25 µg/mL; with Pseudomonas aeruginosa [20] it was 0.25 µg/mL.
Regarding `N#C[C@@H]1CC[C@@H]2CN1C(=O)N2OS(=O)(=O)[O-].[Na+]`, in experiment [27], the Ki worked out at 290 nM. For the same compound, the MIC with Escherichia coli is greater than 16 µg/mL; in the experiment on Pseudomonas aeruginosa [26], greater than 16 µg/mL; in the experiment on Klebsiella pneumoniae [21], 0.25 µg/mL; with Acinetobacter baumannii [29], 1 µg/mL; in the experiment on Acinetobacter baumannii [30] it was 1 µg/mL; in the experiment on Acinetobacter baumannii [31], 1 µg/mL. The MIC in the experiment on Acinetobacter baumannii [32] was 64 µg/mL; with Acinetobacter baumannii [33], 256 µg/mL; with Acinetobacter baumannii [34], 1 µg/mL; in the experiment with Acinetobacter baumannii [35], greater than 512 µg/mL; in the experiment with Acinetobacter baumannii [36], 64 µg/mL. Moreover, the K with Bacteria [4] was 9 10^-4/s. Besides, the T1/2 in the experiment with Bacteria [5] was 0.217 h; with Bacteria [12], 0.483 h. The Kd in [28] is 1.4 nM. The ED90 in the experiment on Acinetobacter baumannii [22] was 23.7 mg/kg; in the experiment on Acinetobacter baumannii [37] it was 66.2 mg/kg; in the experiment with Acinetobacter baumannii [38], 49.4 mg/kg. Further, the ED50 turned out to be 16.3 mg/kg with Acinetobacter baumannii [22], 24.9 mg/kg with Acinetobacter baumannii [37] (read-out: PD50) and 24 mg/kg in the experiment with Acinetobacter baumannii [38] (read-out: PD50).

Values taken from ChEMBL document CHEMBL5247575 (J Med Chem, 2018).
